Legend:
[1] = system: Pmp22; test: S16 GLuc and secNLuc Pmp22 reporter qHTS follow-up assays; assay type: cell-based, rat; settings: for potency on Pmp22 expression: data not shown; for effect on reporter activity: GLuc and secNLuc reporters
[2] = system: Pmp22; test: S16 secNLuc reporter cell assay; assay type: cell-based, rat
[3] = system: CMT1A patients; settings: human clinical trials; cited from earlier work
[4] = system: Pmp22; test: Quantitative RT-PCR of endogenous Pmp22 in S16 cells; assay type: cell-based, rat; settings: qRT-PCR, 1 or 10 nM, 24 h
Method in brief: (§1)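 S16 rat Schwann cells were plated at 2×10^5 cells/well in 6-well plates. They were treated for 24 h with test compound at 1 nM or 10 nM, or with DMSO (0.6%) only. RNA was purified and reverse-transcribed to cDNA. qPCR used SYBR green reactions or Taqman-based custom microfluidic arrays. Data were normalized to ActB and expressed relative to the untreated sample, set to 1 for each gene.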

[5] = system: major myelin genes and their regulators; test: Quantitative RT-PCR of co-regulated myelin genes and regulators in S16 cells; assay type: cell-based, rat; settings: qRT-PCR, 1 or 10 nM, 24 h
Method in brief: as §1

[6] = system: PMP22 regulatory element; test: S16 intronic enhancer FLuc reporter assay; assay type: cell-based, rat; settings: retest after completion of the study
Method in brief: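 S16 cells carrying a randomly integrated firefly luciferase reporter driven by the Pmp22 intronic enhancer were retested with test compound after the main study. Data are shown with standard deviation of two replicates.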

COc1ccc2c(c1)c(C1=C(c3c[nH]c4ccccc34)C(=O)NC1=O)cn2CCCN(C)C [Go 6983]
potency on Pmp22 expression [1]: lack of potency

CCCCCCCCCCCCCC(=O)O[C@@H]1[C@@H](C)[C@@]2(O)[C@@H](C=C(CO)C[C@]3(O)C(=O)C(C)=C[C@@H]23)[C@@H]2C(C)(C)[C@]12OC(C)=O [PMA, Phorbol 12-myristate 13-acetate]
effect on Pmp22 reporter expression ([2]; nanomolar levels, 24 h, secNLuc S16 cell line): repression

O=C1O[C@H]([C@@H](O)CO)C(O)=C1O [ascorbic acid]
effect in CMT1A patients [3]: have not shown a significant effect

CCC/C=C/C=C/C(=O)O[C@H]1/C(=C/C(=O)OC)C[C@H]2C[C@H]([C@@H](C)O)OC(=O)C[C@H](O)C[C@@H]3C[C@H](OC(C)=O)C(C)(C)[C@](O)(C[C@@H]4C/C(=C/C(=O)OC)C[C@H](/C=C/C(C)(C)[C@]1(O)O2)O4)O3 [bryostatin, Bryostatin 1]
efficacy relative to the control, bortezomib ([2]; S16 NLuc assay, full titration response profile): partial efficacy
Pmp22 expression relative to untreated S16 cells [4]: ≤ 50%
Myelin-associated glycoprotein expression [5]: decline to a greater degree than Pmp22
Periaxin expression [5]: decline to a greater degree than Pmp22
expression of most of the other tested genes [5]: not affected
effect in the intronic FLuc assay [6]: no inhibitory effect

Cn1cc(C2=C(c3cn(C4CCN(Cc5ccccn5)CC4)c4ccccc34)C(=O)NC2=O)c2ccccc21 [enzastaurin]
potency on Pmp22 expression [1]: lack of potency

CC(=O)[C@@]1(O)CC[C@H]2[C@@H]3CCC4=CC(=O)CC[C@]4(C)C3(F)[C@@H](O)C[C@@]21C (stereo partly drawn) [flugestone]
effect on reporter activity [1]: increasing reporter activity

CC#C[C@]1(O)CC[C@H]2[C@@H]3CCC4=CC(=O)CCC4=C3[C@@H](c3ccc(N(C)C)cc3)C[C@@]21C [mifepristone]
effect on reporter activity [1]: marginal effect

Reference: paper PMC4245164 (ACS Chemical Biology, 2014)
